Reference: publication PMC6219704 (Cell chemical biology, 2018)

Tests used:
[1] = system: E. coli strains with A2503C, A2059G or A2059C in the 23S rRNA; assay: MIC against erythromycin-resistant strains with 23S rRNA mutations; assay type: cell-based, Escherichia coli; conditions: Table S2 (not available)
Outline: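 Broth microdilution in Müller-Hinton broth with E. coli grown at 37°C. Test compounds started at 128 μM and were serially two-fold diluted, then halved again on adding bacteria to 2.5 × 10^4 CFU/well. Plates sealed and incubated overnight at 37°C. MIC taken as the lowest concentration preventing visible growth.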

[2] = biological target: E. coli ribosomes on H-ns-PPP mRNA (Escherichia coli, UniProt P60723); assay: Toeprinting assay in fully reconstituted in vitro translation system; assay type: biochemical; conditions: 1-100 μM peptide, 100 μM thiostrepton; 15 min 37°C

| SMILES | Change in MIC with 23S rRNA mutations versus wildtype (in words) [1] | Toeprint result (in words) [2] |
| --- | --- | --- |
| CC[C@H]1OC(=O)[C@H](C)[C@@H](O[C@H]2C[C@@](C)(OC)[C@@H](O)[C@H](C)O2)[C@H](C)[C@@H](O[C@@H]2O[C@H](C)C[C@H](N(C)C)[C@H]2O)[C@](C)(O)C[C@@H](C)C(=O)[C@H](C)[C@@H](O)[C@]1(C)O [erythromycin] | increased MIC | – |
| C=C(NC(=O)C(=C)NC(=O)c1csc(C2=N[C@@H]3c4csc(n4)[C@H]4NC(=O)c5csc(n5)[C@H]([C@](C)(O)[C@@H](C)O)NC(=O)[C@H]5CSC(=N5)/C(=C/C)NC(=O)[C@H]([C@@H](C)O)NC(=O)c5csc(n5)[C@]3(CC2)NC(=O)[C@H](C)NC(=O)C(=C)NC(=O)[C@H](C)NC(=O)[C@H]([C@@H](C)CC)N[C@@H]2C=Cc3c([C@H](C)O)cc(nc3[C@H]2O)C(=O)O[C@@H]4C)n1)C(N)=O [thiostrepton] | – | ribosomes can initiate at the AUG start codon but cannot translate further |
